Data reported in ChEMBL document CHEMBL1147085, “Metabolism and pharmacokinetics of a novel Src kinase inhibitor TG100435 ([7-(2,6-dichloro-phenyl)-5-methyl-benzo[1,2,4]triazin-3-yl]-[4-(2-pyrrolidin-1-yl-ethoxy)-phenyl]-amine) and its active N-oxide metabolite TG100855 …” (Drug Metab Dispos, 2007).

Key:
Mus musculus [1] = experiment: AUC (0 to infinity) in BALB/c mouse assessed as AUC of ([7-(2,6-Dichloro-phenyl)-5-methyl-benzo[1,2,4]triazin-3-yl]-[4-(2-pyrrolidin-1-yl-ethoxy)-phenyl]-amine) at 25 mg/kg, po; details: in vivo
Rattus norvegicus [2] = experiment: AUC (0 to infinity) in Sprague-Dawley rat assessed as AUC of ([7-(2,6-Dichloro-phenyl)-5-methyl-benzo[1,2,4]triazin-3-yl]-[4-(2-pyrrolidin-1-yl-ethoxy)-phenyl]-amine) at 25 mg/kg, po; details: in vivo
Mus musculus [3] = experiment: AUC (0 to last) in BALB/c mouse assessed as AUC of ([7-(2,6-Dichloro-phenyl)-5-methyl-benzo[1,2,4]triazin-3-yl]-[4-(2-pyrrolidin-1-yl-ethoxy)-phenyl]-amine) at 25 mg/kg, po; details: in vivo
[4] = Drug level in Sprague-Dawley rat plasma at 5 mg/kg, iv; format: ADME, organism-based; parameters: dose 5 mg/kg, route intravenous
[5] = AUC (0 to last) in BALB/c mouse at 25 mg/kg, po; format: ADME, organism-based; parameters: time 0 - last, dose 25 mg/kg, route oral; details: plasma
Outline: (§1)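 Male BALB/c mice (~25 g); fasted overnight for single p.o. dosing, not fasted for i.v. or i.p. dosing. Composite blood sampling, n=3 per time point: 5, 15, 30 min, 1, 3, 6, 24, 48 hr after i.v. dose; 0.5, 1, 3, 5, 8, 24, 30, 48 hr after p.o. or i.p. dose. Heparinized plasma, both parent and N-oxide measured by LC/MS/MS (MRM 494.2/98.1 and 510.2/98.1); non-compartmental analysis, AUC by linear trapezoidal rule.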

[6] = Volume of distribution in BALB/c mouse at 5 mg/kg, iv; format: ADME, organism-based; parameters: dose 5 mg/kg, route intravenous; details: in vivo
[7] = Half life in Sprague-Dawley rat at 5 mg/kg, ip; format: ADME, organism-based; parameters: dose 5 mg/kg, route intraperitoneal; details: in vivo
[8] = Clearance in BALB/c mouse at 5 mg/kg, iv; format: ADME, organism-based; parameters: dose 5 mg/kg, route intravenous; details: in vivo
Outline: as §1

Rattus norvegicus [9] = experiment: AUC (0 to last) in Sprague-Dawley rat assessed as AUC of ([7-(2,6-Dichloro-phenyl)-5-methyl-benzo[1,2,4]triazin-3-yl]-[4-(2-pyrrolidin-1-yl-ethoxy)-phenyl]-amine) at 25 mg/kg, po; details: in vivo
[10] = Volume of distribution in Sprague-Dawley rat at 5 mg/kg, iv; format: ADME, organism-based; parameters: dose 5 mg/kg, route intravenous; details: in vivo
Mus musculus [11] = experiment: AUC (0 to infinity) in BALB/c mouse assessed as AUC of ([7-(2,6-Dichloro-phenyl)-5-methyl-benzo[1,2,4]triazin-3-yl]-[4-(2-pyrrolidin-1-yl-ethoxy)-phenyl]-amine) at 5 mg/kg, ip; format: ADME, organism-based, Plasma; parameters: time infinity, dose 5 mg/kg, route intraperitoneal; details: in vivo
Outline: as §1

[12] = Bioavailability in Sprague-Dawley rat at 25 mg/kg, po; format: ADME, organism-based; details: in vivo
[13] = Tmax in Sprague-Dawley rat at 25 mg/kg, po; format: ADME, organism-based; parameters: dose 25 mg/kg, route oral; details: in vivo
Mus musculus [14] = experiment: AUC (0 to infinity) in BALB/c mouse assessed as AUC of ([7-(2,6-Dichloro-phenyl)-5-methyl-benzo[1,2,4]triazin-3-yl]-[4-(2-pyrrolidin-1-yl-ethoxy)-phenyl]-amine) at 5 mg/kg, iv; format: ADME, organism-based, Plasma; parameters: time infinity, dose 5 mg/kg, route intravenous; details: in vivo
Outline: as §1

[15] = Drug level in BALB/c mouse plasma at 5 mg/kg, iv; format: ADME, organism-based; parameters: dose 5 mg/kg, route intravenous
Outline: as §1

Mus musculus [16] = experiment: Drug level in BALB/c mouse plasma at 5 mg/kg, ip; format: ADME, organism-based; parameters: dose 5 mg/kg, route intraperitoneal; details: in vivo
Outline: as §1

[17] = AUC (0 to infinity) in BALB/c mouse at 5 mg/kg, ip; format: ADME, organism-based; parameters: time infinity, dose 5 mg/kg, route intraperitoneal; details: plasma
Outline: as §1

[18] = AUC (0 to infinity) in BALB/c mouse at 5 mg/kg, iv; format: ADME, organism-based; parameters: time infinity, dose 5 mg/kg, route intravenous; details: plasma
Outline: as §1

[19] = Half life in BALB/c mouse at 5 mg/kg, ip; format: ADME, organism-based; parameters: dose 5 mg/kg, route intraperitoneal; details: in vivo
Outline: as §1

[20] = AUC (0 to infinity) in BALB/c mouse at 25 mg/kg, po; format: ADME, organism-based; parameters: time infinity, dose 25 mg/kg, route oral; details: plasma
Outline: as §1

[21] = AUC (0 to infinity) in Sprague-Dawley rat at 30 mg/kg, po; format: ADME, organism-based; parameters: time infinity, dose 30 mg/kg, route oral; details: plasma
[22] = Half life in Sprague-Dawley rat at 5 mg/kg, iv; format: ADME, organism-based; parameters: dose 5 mg/kg, route intravenous; details: in vivo
Mus musculus [23] = experiment: Maximal plasma concentration of TG100435 in BALB/C mice after 25 mg/kg oral dose of TG100855; format: ADME, organism-based; parameters: dose 25 mg/kg, route oral; details: in vivo
Outline: as §1

Rattus norvegicus [24] = experiment: Drug level in Sprague-Dawley rat plasma at 5 mg/kg, ip; format: ADME, organism-based; parameters: dose 5 mg/kg, route intraperitoneal; details: in vivo

Work on `Cc1cc(-c2c(Cl)cccc2Cl)cc2nnc(Nc3ccc(OCC[N+]4([O-])CCCC4)cc3)nc12` yielded an AUC (Mus musculus [1]) of 1760 ng·h/mL, an AUC (Rattus norvegicus [2]) of 906 ng·h/mL and an AUC (Mus musculus [3]) of 1740 ng·h/mL. For the same compound, the C0 [4] was 12200 ng/mL, the AUC(0-t) [5] was 912 ng·h/mL and the Vd [6] was 1.2 L/kg. It also gave a half-life [7] of 2.3 h, a clearance [8] of 15.6 mL/min/kg and an AUC (Rattus norvegicus [9]) of 881 ng·h/mL. The Vd [10] was 1.9 L/kg, the AUC (Mus musculus [11]) was 1400 ng·h/mL and the bioavailability [12] was 1.6%. The Tmax [13] was 3.5 h, the AUC (Mus musculus [14]) was 1390 ng·h/mL and the C0 [15] was 9030 ng/mL. For the same compound, the C0 (Mus musculus [16]) was 4100 ng/mL, the AUC(0-inf) [17] was 6520 ng·h/mL and the AUC(0-inf) [18] was 5350 ng·h/mL. For the same compound, the half-life [19] was 2.8 h, the AUC(0-inf) [20] was 939 ng·h/mL and the AUC(0-inf) [21] was 9310 ng·h/mL. For the same compound, the half-life [22] was 1.6 h, the Cmax (Mus musculus [23]) was 113 ng/mL and the C0 (Rattus norvegicus [24]) was 1080 ng/mL.
